Here are results for five compounds from ChEMBL document CHEMBL1132947, “Synthesis and biological evaluation of 2'-carbamate-linked and 2'-carbonate-linked prodrugs of paclitaxel: selective activation by the tumor-associated protease plasmin” (J Med Chem, 2000).

Values after ≈ are worked out from the molar mass of the structure shown.

Holding throughout (assay type): functional, cell-based
Common to all, as to settings: Homo sapiens

One assay relates to MCF7. The experiment in a line: Cytotoxicity against MCF-7 Tumor cell line in SRB Cell viability test. The essentials:
(§1)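 Human tumor cell lines exposed to (pro)drug for 5 days; growth measured by microculture sulforhodamine B assay. ID50 = concentration giving 50% growth inhibition versus untreated control cultures, reported in ng/mL. Experiments run in quadruplicate and results averaged.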

For the next assay, the system named is EVSA-T. Kind of assay: Cytotoxicity against EVSA-T Tumor cell line in SRB Cell viability test. Summed up: as §1
The next assay relates to A498. Kind of assay: Cytotoxicity against A498 Tumor cell line in SRB Cell viability test. The essentials: as §1
The test system of another assay is NCI-H226. Kind of assay: Cytotoxicity against H226 Tumor cell line in SRB Cell viability test. Summed up: as §1
A further assay relates to IGROV-1. The experiment in a line: Cytotoxicity against IGROV Tumor cell line in SRB Cell viability test. The essentials:
as §1

For the next assay, the system named is WiDr. The experiment in a line: Cytotoxicity against WIDR Tumor cell line in SRB Cell viability test. Summed up: as §1
A further assay deals with M19-MEL. The experiment in a line: Cytotoxicity against M19 Tumor cell line in SRB Cell viability test. The essentials: as §1

The IC50 is the midpoint of a concentration-inhibition curve. Lower therefore signals greater potency.

Regarding `CC(=O)O[C@H]1C(=O)[C@@]2(C)[C@H]([C@H](OC(=O)c3ccccc3)[C@]3(O)C[C@H](OC(=O)[C@H](O)[C@@H](NC(=O)c4ccccc4)c4ccccc4)C(C)=C1C3(C)C)[C@]1(OC(C)=O)CO[C@@H]1C[C@@H]2O` [PACLITAXEL], the IC50 is less than 0.003 µg/mL in the assay with MCF7; less than 0.003 µg/mL in the assay with EVSA-T; less than 0.003 µg/mL in the assay on A498; less than 0.003 µg/mL in the assay with NCI-H226; 0.01 µg/mL (≈ 11.7 nM) in the assay on IGROV-1; less than 0.003 µg/mL in the assay on WiDr. In the assay on M19-MEL, this compound showed an IC50 of less than 0.003 µg/mL.

Turning to `CC(=O)O[C@H]1C(=O)[C@@]2(C)[C@H]([C@H](OC(=O)c3ccccc3)[C@]3(O)CC(OC(=O)[C@H](OC(=O)OCc4ccc(NC(=O)[C@H](CCCCN)NC(=O)[C@H](CC(C)C)NC(=O)[C@H](N)C(C)C)cc4)C(NC(=O)c4ccccc4)c4ccccc4)C(C)=C1C3(C)C)[C@]1(OC(C)=O)CO[C@@H]1C[C@@H]2O.Cl.Cl` (stereo not given in full), the IC50 with MCF7 was 0.0092 µg/mL; with EVSA-T, 0.0093 µg/mL; in the assay with A498, more than 0.06 µg/mL; in the assay on NCI-H226 it was 0.016 µg/mL; with IGROV-1, 0.027 µg/mL; in the assay with WiDr, 0.011 µg/mL. Also, in the assay with M19-MEL, the IC50 stood at 0.02 µg/mL.

For the compound `CC(=O)O[C@H]1C(=O)[C@@]2(C)[C@H]([C@H](OC(=O)c3ccccc3)[C@]3(O)CC(OC(=O)[C@H](OC(=O)N(C)CCN(C)C(=O)[C@H](CCCCN)NC(=O)[C@H](CC(C)C)NC(=O)[C@H](N)C(C)C)C(NC(=O)c4ccccc4)c4ccccc4)C(C)=C1C3(C)C)[C@]1(OC(C)=O)CO[C@@H]1C[C@@H]2O.Cl.Cl` (stereo not given in full), the IC50 with MCF7 stood at 0.0069 µg/mL; in the assay with EVSA-T, 0.0052 µg/mL; in the assay with A498, 0.045 µg/mL; in the assay on NCI-H226, 0.025 µg/mL; with IGROV-1, 0.026 µg/mL; with WiDr, 0.011 µg/mL. The compound also came in with a 50% inhibitory concentration (IC50) in the assay with M19-MEL of 0.024 µg/mL.

In the case of `CC(=O)O[C@H]1C(=O)[C@@]2(C)[C@H]([C@H](OC(=O)c3ccccc3)[C@]3(O)CC(OC(=O)[C@H](OC(=O)N(C)CCN(C)C(=O)[C@H](CCCCN)NC(=O)[C@H](Cc4ccccc4)NC(=O)[C@@H](C)N)C(NC(=O)c4ccccc4)c4ccccc4)C(C)=C1C3(C)C)[C@]1(OC(C)=O)CO[C@@H]1C[C@@H]2O.Cl.Cl` (stereo not given in full), the IC50 with MCF7 worked out at 0.0066 µg/mL; with EVSA-T, 0.0072 µg/mL; in the assay with A498, 0.038 µg/mL; with NCI-H226, 0.021 µg/mL; with IGROV-1, 0.011 µg/mL; in the assay with WiDr, 0.01 µg/mL. In the assay on M19-MEL, the IC50 is 0.017 µg/mL.

In the case of `CC(=O)O[C@H]1C(=O)[C@@]2(C)[C@H]([C@H](OC(=O)c3ccccc3)[C@]3(O)CC(OC(=O)[C@H](OC(=O)NCCNC(=O)[C@H](CCCCN)NC(=O)[C@H](Cc4ccccc4)NC(=O)[C@@H](C)N)C(NC(=O)c4ccccc4)c4ccccc4)C(C)=C1C3(C)C)[C@]1(OC(C)=O)CO[C@@H]1C[C@@H]2O.Cl.Cl` (stereo not given in full), the IC50 with MCF7 turned out to be 0.016 µg/mL; in the assay on EVSA-T, 0.011 µg/mL; with A498, 0.04 µg/mL; in the assay on NCI-H226, 0.041 µg/mL; in the assay on IGROV-1, 0.019 µg/mL; with WiDr, 0.013 µg/mL. This compound also had an IC50 in the assay on M19-MEL of 0.045 µg/mL.
